In ChEMBL document CHEMBL3085653, “Synthesis and evaluation of hexahydropyrimidines and diamines as novel hepatitis C virus inhibitors” (Eur J Med Chem, 2013):
Active and inactive are the calls of the source. The rule behind the calls is not given here.

Tests used:
[1] = Chemical stability in cell culture medium assessed as formation of N1,N3-dibenzylpropane-1,3-diamine at 37 degC after 2 days by LC/MS analysis; type: physicochemical; conditions: 48 h
Summary of the method: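 Compound incubated with cells in culture medium at 37 °C for two days. Supernatant then analysed by LC/MS for the parent compound and the ring-opened diamine.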

Hepatitis C virus [2] = test: Antiviral activity against cell culture derived HCV expressing NS5A-GFP fusion protein infected in human HuH7 cells assessed as inhibition of viral life cycle after 72 hrs by Hoechst-33342 staining-based confocal microscopy; type: functional, organism-based, Hepacivirus hominis; conditions: Huh-7, 72 h
Hepatitis C virus [3] = test: Antiviral activity against HCV pseudoparticle expressing envelope protein E1 and E2 assessed as inhibition of E1/E2-mediated viral entry into human Huh7 cells treated for 1 hr prior to viral inoculation followed by compound washout 12 hrs post viral inoculation measured after 72 hrs by GFP reporter gene-based confocal microscopic analysis; type: functional, organism-based, Hepacivirus hominis; conditions: Huh-7
Hepatitis C virus [4] = test: Antiviral activity against HCV expressing GFP infected in human HuH7 cells assessed as inhibition of viral RNA replication after 72 hrs by Hoechst-33342 staining-based confocal microscopy; type: functional, organism-based, Hepacivirus hominis; conditions: Huh-7, 72 h
Summary of the method: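 Huh-7 replicon cells expressing GFP seeded at 2000 cells/well and incubated overnight, then given serially diluted compounds for 72 h. Cells fixed in 2% PFA and nuclei stained with Hoechst 33342 (10 μg/mL). Automated confocal imaging used: RNA replication read as GFP expression, cytotoxicity as nucleus counts. EC50 calculated by non-linear regression.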

[5] = Metabolic stability in liver microsomes (unknown origin) assessed as formation of N1,N3-dibenzylpropane-1,3-diamine by mass spectrum analysis; type: ADME, Microsome
Hepatitis C virus [6] = test: Antiviral activity against HCV assessed as prevention of infectious virions release into cell culture supernatant by viral supernatant transfer assay; type: functional, organism-based; conditions: Hepacivirus hominis
[7] = Cytotoxicity against human HuH7 cells; type: cell-based, Huh-7
[8] = Selectivity index, ratio of CC50 for human HuH7 cells to EC50 for cell culture derived HCV expressing NS5A-GFP fusion protein; design: species or system Huh-7
Summary of the method: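 Index is CC50 divided by EC50. Both values come from the same 10-point dose response in naïve Huh-7 cells infected with NS5A-GFP HCVcc (MOI 1), read at 72 h post-infection. EC50 taken from GFP-positive infection and CC50 from Hoechst nuclei counts, by confocal imaging. Duplicates with quadruplicate measurements.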

With `c1ccc(CN2CCCN(Cc3ccccc3)C2c2ccncc2)cc1` the Stability [1] was “Unstable”, the EC50 (Hepatitis C virus [2]) was 4300 nM and the EC50 (Hepatitis C virus [3]) was 4 µM. The EC50 (Hepatitis C virus [4]) was > 50 µM, the Stability [5] was “Unstable” and the Activity (Hepatitis C virus [6]) was “Active”. The CC50 [7] was > 50 µM and the “Ratio CC50/EC50” value [8] was >12.
In the case of `COc1ccc(CNCC2CCCN(Cc3ccc(OC)cc3)C2)cc1` (stereo not drawn), the EC50 (Hepatitis C virus [2]) is reported as 1100 nM, the CC50 [7] is reported as 34.5 µM and the “Ratio CC50/EC50” value [8] is reported as 31.
For `CC(C(=O)NCCCNC(=O)C(C)c1ccccc1)c1ccccc1` (stereo not drawn), the EC50 (Hepatitis C virus [2]) was > 50000 nM and the CC50 [7] was > 50 µM.
With `NCCCNCCCCNCCCN` [SPERMINE] the EC50 (Hepatitis C virus [2]) was > 50000 nM and the CC50 [7] was > 50 µM.
In the case of `CN(C)c1ccc(CN2CCCN(Cc3ccc(N(C)C)cc3)C2c2ccc(C(F)(F)F)cc2)cc1`, the EC50 (Hepatitis C virus [2]) is reported as 1500 nM, the Activity (Hepatitis C virus [6]) is reported as “Active” and the CC50 [7] is reported as 23 µM. For the same compound, the “Ratio CC50/EC50” value [8] was 15.
For `CC1N(Cc2ccccc2)CCCN1Cc1ccccc1`, the EC50 (Hepatitis C virus [2]) was 3700 nM, the Activity (Hepatitis C virus [6]) was “Active” and the CC50 [7] was > 50 µM. The “Ratio CC50/EC50” value [8] was >14.
In the case of `COc1ccc(CN2CCCN(Cc3ccc(OC)cc3)C2c2ccc(N(C)C)cc2)cc1`, the EC50 (Hepatitis C virus [2]) is reported as 1300 nM, the Activity (Hepatitis C virus [6]) is reported as “Active” and the CC50 [7] is reported as 28 µM. For the same compound, the “Ratio CC50/EC50” value [8] was 22.
In the case of `CN(C)c1ccc(CN2CCCN(Cc3ccc(N(C)C)cc3)C2c2ccncc2)cc1`, the EC50 (Hepatitis C virus [2]) is reported as 830 nM, the Activity (Hepatitis C virus [6]) is reported as “Active” and the CC50 [7] is reported as 14 µM. The “Ratio CC50/EC50” value [8] was 17.
With `COc1cccc(CN2CCCN(Cc3ccccc3F)C2c2ccc(C(F)(F)F)cc2)c1` (stereo not drawn) the EC50 (Hepatitis C virus [2]) was 2700 nM, the Activity (Hepatitis C virus [6]) was “Active” and the CC50 [7] was 23 µM. For the same compound, the “Ratio CC50/EC50” value [8] was 8.5.
In the case of `c1ccc(NCCCCNc2ccccc2)cc1`, the EC50 (Hepatitis C virus [2]) is reported as > 50000 nM and the CC50 [7] is reported as > 50 µM.
For `COc1ccc(CNCCCCNCc2ccc(OC)cc2)cc1`, the EC50 (Hepatitis C virus [2]) was 380 nM, the CC50 [7] was 32 µM and the “Ratio CC50/EC50” value [8] was 84.
In the case of `COc1ccc(CN2CCCC(CNc3ccc(OC)cc3)C2)cc1` (stereo not drawn), the EC50 (Hepatitis C virus [2]) is reported as 11000 nM, the CC50 [7] is reported as > 50 µM and the “Ratio CC50/EC50” value [8] is reported as >4.7.
For `COc1ccc(CNCCCNCc2ccc(OC)cc2)cc1`, the EC50 (Hepatitis C virus [2]) was 1500 nM, the CC50 [7] was 33 µM and the “Ratio CC50/EC50” value [8] was 22.
In the case of `CN(C)c1ccc(C2N(Cc3ccccc3)CCCN2Cc2ccccc2)cc1`, the EC50 (Hepatitis C virus [2]) is reported as 25000 nM, the Activity (Hepatitis C virus [6]) is reported as “Active” and the CC50 [7] is reported as > 50 µM. For the same compound, the “Ratio CC50/EC50” value [8] was >2.
For `c1ccc(CCNCCCNCCc2ccccc2)cc1`, the EC50 (Hepatitis C virus [2]) was 1100 nM, the CC50 [7] was 12 µM and the “Ratio CC50/EC50” value [8] was 11.
With `O=C1N(Cc2ccccc2)CCCN1Cc1ccccc1` the EC50 (Hepatitis C virus [2]) was > 50000 nM, the Activity (Hepatitis C virus [6]) was “Active” and the CC50 [7] was > 50 µM.
With `CC(=O)N(CCCCN(Cc1ccccc1)C(C)=O)Cc1ccccc1` the EC50 (Hepatitis C virus [2]) was > 50000 nM and the CC50 [7] was > 50 µM.
For `CN(C)c1ccc(CNCCCCNCc2ccc(N(C)C)cc2)cc1`, the EC50 (Hepatitis C virus [2]) was 320 nM, the CC50 [7] was 11 µM and the “Ratio CC50/EC50” value [8] was 34.
In the case of `COc1ccc(CN2CCCN(Cc3ccc(OC)cc3)C2c2cccc(C(F)(F)F)c2)cc1`, the EC50 (Hepatitis C virus [2]) is reported as 3200 nM, the Activity (Hepatitis C virus [6]) is reported as “Active” and the CC50 [7] is reported as 43 µM. The “Ratio CC50/EC50” value [8] was 13.
With `COc1ccc(CN2CCCN(Cc3ccc(OC)cc3)C2c2ccc(C#N)cc2)cc1` the EC50 (Hepatitis C virus [2]) was 1500 nM, the Activity (Hepatitis C virus [6]) was “Active” and the CC50 [7] was 20 µM. The “Ratio CC50/EC50” value [8] was 13.
With `COc1cccc(CN2CCCN(Cc3ccccc3F)C2c2ccncc2)c1` (stereo not drawn) the EC50 (Hepatitis C virus [2]) was 4700 nM, the Activity (Hepatitis C virus [6]) was “Active” and the CC50 [7] was > 50 µM. The “Ratio CC50/EC50” value [8] was >11.
